Compound activity from PubChem BioAssay.
A selection: hits, their analogues and other compounds. The true share with any hit is near 2.5%.
MEKK2wt PB1 HTS: modulators of MEK5 binding to wildtype MEKK2, primary screen, biochemical, multiplex bead flow cytometry, Alexa488-MEK5. Mitogen-activated protein kinase kinase kinase 2 (Homo sapiens), Q9Y2U5. Alexa488-MEK5 binding to MEKK2 WT; actives lie on both sides. binding response (% of control), % at 10 µM. actives 1.1% (n = 290,000). AID 1531, 2009; in the data active = binding response below about 67% or above about 130%
MEKK3 PB1 HTS: modulators of MEKK3-MEK5 PB1 binding, primary screen, biochemical, wildtype MEKK3, multiplex bead flow cytometry, Alexa488-MEK5; Mitogen-activated protein kinase kinase kinase 3 (Homo sapiens), Q99759; bead-based flow cytometry, Alexa488-MEK5 binding to MEKK3; actives lie on both sides; 0 = blocked by unlabeled MEK5, 100 = vehicle; binding response (% of control), % at 10 µM; actives 1.4% (n = 290,000);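 active = binding response more than 3 SD above or below the average of its plate-row segment, actives on both sides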;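 also: Alexa488 bead fluorescence after subtracting the streptavidin-only scavenger bead signal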
Target sequence (Q99759 whole entry, looked up): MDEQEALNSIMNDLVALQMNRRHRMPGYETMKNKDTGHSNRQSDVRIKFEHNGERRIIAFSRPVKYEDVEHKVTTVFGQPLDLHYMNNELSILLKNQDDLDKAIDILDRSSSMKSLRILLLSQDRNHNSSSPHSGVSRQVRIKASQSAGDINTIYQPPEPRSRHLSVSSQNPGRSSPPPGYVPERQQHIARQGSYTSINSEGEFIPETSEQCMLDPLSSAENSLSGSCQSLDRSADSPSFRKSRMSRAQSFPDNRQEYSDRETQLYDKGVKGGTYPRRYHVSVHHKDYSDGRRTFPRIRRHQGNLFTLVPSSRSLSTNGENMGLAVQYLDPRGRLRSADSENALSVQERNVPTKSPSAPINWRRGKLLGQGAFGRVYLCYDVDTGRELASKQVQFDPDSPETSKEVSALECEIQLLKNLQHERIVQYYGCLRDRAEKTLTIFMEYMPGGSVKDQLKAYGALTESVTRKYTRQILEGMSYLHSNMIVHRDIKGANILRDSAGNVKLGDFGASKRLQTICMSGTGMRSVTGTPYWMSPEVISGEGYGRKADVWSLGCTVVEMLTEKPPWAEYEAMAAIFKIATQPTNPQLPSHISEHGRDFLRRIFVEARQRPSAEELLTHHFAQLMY
ABCB1 inh: ABCB1 efflux pump inhibitors, primary screen, cell-based, multiplex, flow cytometry, ABCG2 counter-screen | ATP-dependent translocase ABCB1 (Homo sapiens), P08183 | CCRF-Adr cells, JC-1 efflux | inhibition, % at 6.6 µM | actives 0.067% (n = 190,000) | AID 1326, 2008; in the data active = inhibition above about 40%;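 also: higher value means more JC-1 retained so stronger ABCB1 efflux block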
MEKK2 mut-MEK5: MEK5 binding signal on mutant MEKK2 PB1, primary screen, biochemical, multiplex bead flow cytometry, Alexa488-MEK5; actives 0.35% (n = 290,000); Alexa488-MEK5 binding to MEKK2 mutant; percent response, % at 10 µM; in the data active = percent response above about 24%, passing the limit was not always enough
Efflux pump mplx: inhibitors of Candida efflux pumps in yeast, primary screen, S. cerevisiae, Nile Red, multiplex | S. cerevisiae Candida pump triplex | inhibition, % at 10 µM | actives 0.44% (n = 330,000) | AID 485275, 2010;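 active = plate passing quality check with inhibition over a set limit, or well fluorescence over plate mean plus 4 SD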;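 also: Nile Red retained in pooled yeast measured as flow cytometry median fluorescence; higher means more Nile Red kept so more efflux inhibition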
ABCG2 block: ABCG2 efflux pump inhibitors, primary screen, multiplex with ABCB1, IgMXP3 cells, flow cytometry | Broad substrate specificity ATP-binding cassette transporter ABCG2 (Homo sapiens), Q9UNQ0 | JC-1 efflux | inhibition, % at 6.6 µM | actives 0.1% (n = 190,000);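 active = inhibition above 80%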
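test system = two drug-resistant human cell lines, ABCG2 and ABCB1 | amount = 3 million cells/mL final, two lines in 1:1 ratio | reagent = JC-1 transporter substrate | doses = one concentration, 6.6 µM final | incubation = 10 min at 25 °C | signal = flow cytometric JC-1 green MFI at 530 nm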
MEKK2wt confirm: modulators of MEK5 binding to wildtype MEKK2, confirmation, biochemical, single concentration, multiplex bead flow cytometry; binding response (% of control), % at 10 µM; shares compounds with MEKK3 PB1 HTS; Alexa488-MEK5 binding to MEKK2 WT; actives lie on both sides; actives 2.4% (n = 5,900); in the data active = binding response below about 16% or above about 210%; inactive = in between
MEKK2mut-MEK5: mutant MEKK2 PB1-MEK5 binding signal retest – biochemical, single concentration, multiplex bead flow cytometry, confirmation | shares compounds with MEKK3 PB1 HTS | Alexa488-MEK5 binding to MEKK2 mutant | percent response, % at 10 µM | actives 2% (n = 5,900); in the data active = percent response mostly above about 71%, no sharp cut-off; inactive = mostly below about 38%;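 also: higher means compound restores mutant binding toward wildtype level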
MEKK3-MEK5 inh: MEKK3 wild-type PB1 binding to MEK5, inhibitors, confirmation, biochemical, bead multiplex flow cytometry, single concentration, wildtype; actives 1.8% (n = 5,900); binding response (% of control), % at 10 µM; Alexa488-MEK5 binding to MEKK3; stronger effect = lower value; shares compounds with MEKK3 PB1 HTS;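 active = binding response below 72% of control, or above a set upper limit, though filed actives all read lower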
Numbers stand for hits; . = inactive; / = not tested or not shown; [ ] = another dose, or the depositor's remark.

SMILES	MEKK2wt PB1 HTS	MEKK3 PB1 HTS	ABCB1 inh	MEKK2 mut-MEK5	Efflux pump mplx	ABCG2 block	MEKK2wt confirm	MEKK2mut-MEK5	MEKK3-MEK5 inh
COc1ccc2c(c1)C(=O)OC2CC(=O)O (centres undefined)	14[inhibitor]	9.0[inhibitor]	.	.	.	.	.	.	.
CSc1cccc(NC(=O)C(C)NS(=O)(=O)c2ccc(F)cc2)c1 (centres undefined)	.	.	.	.	.	.	/	/	/
CCOc1cc(OCC)cc(C(=O)NCc2ccco2)c1	.	.	/	.	.	/	/	/	/
O=C(NCC1CCCO1)C(c1cccnc1)N(C(=O)Cc1cccs1)c1ccccc1 (centres undefined)	-10.0[inhibitor]	-1.0[inhibitor]	.	.	.	.	.	.	.
CC(C)C(=O)Nc1ccc(N2CCCC2)c(Cl)c1	.	151.0	.	.	.	.	.	.	.
O=C(CSc1nnc2c(Cl)cc(C(F)(F)F)cn12)Nc1ccc2c(c1)OCO2	.	.	.	.	.	.	/	/	/
COc1ccc(NC(=O)CNC(=O)C2CCCCC2)cc1OC	/	/	/	/	.	/	/	/	/
Cc1ccc(S(=O)(=O)N(CC(=O)N2CCc3ccccc3C2)c2ccc(Cl)c(Cl)c2)cc1	.	146	.	.	.	.	.	.	.
COc1ccc(CNC(=O)C2CCN(S(=O)(=O)c3ccc4c(c3)C(C)(C)C(=O)N4C)CC2)cc1	.	.	/	.	.	/	/	/	/
COc1ccc2[nH]c3c(=O)n(Cc4ccc(C(=O)NCC5CCCO5)cc4)c(=S)[nH]c3c2c1 (centres undefined)	.	.	.	178	.	.	.	.	.
O=[N+]([O-])c1ccc2c(c1)N([O-])C1(CCCCC1)[N+]2=O	.	.	/	.	/	/	/	/	/
CCOc1ccc(NS(=O)(=O)c2ccc(C(=O)N3CCCC(C)C3)cc2)cc1 (centres undefined)	/	/	/	/	.	/	/	/	/
CN1CCN(Cc2nc3ccccc3c(=O)n2Cc2nc(-c3ccc4ccccc4c3)cs2)CC1	195.0	.	.	51.0	.	.	.	.	.
CC(/C=C/c1ccccc1)=N/NC(=O)c1nc2nc(C)cc(C)n2n1	.	130	.	.	.	.	.	.	.
COc1ccc(C(C)NCCC(c2ccc(OC(C)C)cc2)c2ccccc2OC)cc1 (centres undefined)	194.0	.	/	45.0	.	/	.	.	.
O=C(N/N=C/c1ccc(N2CCCCC2)o1)C(O)(c1ccccc1)c1ccccc1	.	.	.	.	.	.	/	/	/
Cc1cccc(-c2nc(NCCCN(C)C)c3ccccc3n2)c1	135.0	.	/	.	.	/	.	.	.
O=[N+]([O-])c1ccc(N/N=C/c2sc(N3CCOCC3)nc2-c2ccccc2)c(S(=O)(=O)Nc2ccc(Cl)cc2)c1	/	11.0[inhibitor]	.	.	/	.	.	.	.
CC1CCCN(C(=O)COC(=O)c2ccc3[nH]c4c(c3c2)CCCC4)C1 (centres undefined)	/	/	/	/	.	/	/	/	/
Cc1cc(C)cc(NC(=O)Nc2ccccc2N2CCCCC2)c1	.	.	/	.	.	/	/	/	/
Clc1ccc(Oc2nc(N3CCOCC3)nc(N3CCOCC3)n2)cc1	.	.	.	.	.	.	/	/	/
CCOC(=O)c1[nH]c(C)c(CC(C)C)c1C	.	.	.	.	.	.	/	/	/
O=C(OCCOc1ccccc1)c1cccc(S(=O)(=O)N2CCOCC2)c1	/	/	/	/	.	/	/	/	/
COc1ccc(CCC(=O)Nc2cc([N+](=O)[O-])ccc2OC)cc1	.	.	.	.	.	.	/	/	/
CC(C)(C)c1ccccc1OCCOCCN1CCCCCC1	164.0	.	.	.	.	.	.	.	.
SMILES	MEKK2wt PB1 HTS	MEKK3 PB1 HTS	ABCB1 inh	MEKK2 mut-MEK5	Efflux pump mplx	ABCG2 block	MEKK2wt confirm	MEKK2mut-MEK5	MEKK3-MEK5 inh
Cn1ncc(C(=O)Nc2ccc(Cl)cc2)c1C(F)(F)F	.	74.0[inhibitor]	/	.	.	/	.	.	.
CCn1c(SCC(=O)c2ccc(Cl)cc2)nnc1-c1ccoc1C	.	.	.	.	.	.	/	/	/
COc1c2occc2c(OC(C)=O)c2c(=O)cc(C)oc12	.	80[inhibitor]	/	49	.	/	.	.	.
COc1ccc(NC(=O)c2cccc(Oc3ccc([N+](=O)[O-])cc3Cl)c2)cc1	.	.	.	.	.	.	/	/	/
OC1(CNCc2cn[nH]c2-c2cc3ccccc3o2)CCCCC1	.	.	.	.	.	.	/	/	/
Clc1ccccc1OCc1nn[nH]n1	.	131	/	.	.	/	.	.	.
CC(CCc1ccccc1)NCc1cccc2ccccc12 (centres undefined)	135.0	.	/	.	.	/	.	.	.
Cc1cc2nc(CSc3ccccc3)cc(=O)n2[nH]1	.	.	.	.	.	.	/	/	/
COCCNCC(=O)N1c2ccccc2Sc2ccccc21	.	.	/	.	.	/	/	/	/
COCCn1c(SCC(=O)Nc2ccccc2)nc2c(oc3ccccc32)c1=O	7.0[inhibitor]	4.0[inhibitor]	.	.	.	.	.	.	.
Cc1cccc(NC(=O)CCC(=O)OCC(=O)c2ccc(Oc3ccc([N+](=O)[O-])cc3)cc2)c1	.	68[inhibitor]	.	.	.	.	.	.	.
CC1=CC(C)(C)N(C(=O)c2ccccc2)c2ccccc21	.	.	.	.	.	.	/	/	/
CC1(C)OC(=O)C(=CNC(=O)c2c(F)cccc2F)C(=O)O1	.	72[inhibitor]	.	.	.	.	.	.	.
CN(CCC#N)C(=O)COC(=O)c1ccc2c(=O)n3c(nc2c1)CCC3	.	128	.	.	.	.	.	.	.
CCN(CC)CCNC(=S)Nc1ccc2nc(N3CCN(C)CC3)cc(C)c2c1	.	.	/	.	.	/	/	/	/
COc1ccc(NC(=O)c2nc[nH]c2C(=O)N2CCC(C)CC2)cc1	.	75.0[inhibitor]	/	.	.	/	.	.	.
O=C(CCc1ccccc1F)N1CCN(c2ccc(C(F)(F)F)cn2)CC1	.	.	/	.	.	/	/	/	/
COC(=O)c1cc(N=Nc2c(C)[nH]c3ccccc23)cc(C(=O)OC)c1	.	.	/	.	.	/	/	/	/
O=S(=O)(c1cccc(Cn2nnc(-c3ccccc3)n2)c1)N1CCOCC1	/	/	/	/	.	/	/	/	/
